According to ChEMBL document CHEMBL3414437, “Synthesis of CDDO-amino acid-nitric oxide donor trihybrids as potential antitumor agents against both drug-sensitive and drug-resistant colon cancer” (J Med Chem, 2015):
The source made the active and inactive calls. No cut-off for these calls is given here.

Assays:
Mus musculus [1] = experiment: Toxicity in nude BALB/c mouse xenografted with FU-resistant human HCT8 cells assessed as abnormal color changes in heart at 59.4 umol/kg administered as via oral gavage daily for 21 days; assay type: organism-based, HCT-8; details: in vivo, 504 h
Outline: (§1)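 Male BALB/c nude mice aged 6-8 weeks, implanted s.c. in the right flank with HCT-8/5-FU cells (2 × 10^6). Once tumors reached 180-200 mm3 (days 9-11), randomized to daily gavage for 21 days in cremophor-EL/DMSO/PBS (1:1:8), 0.2 mL. At the end, liver, kidney, lung and heart checked for size, colour and weight. n = 8 per group.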

HCT-8 [2] = experiment: Inhibition of ERK protein phosphorylation in FU-resistant human HCT8 cells at 1 uM incubated for 24 hrs by Western blotting method; assay type: cell-based
Outline: (§2)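 Cells (1 x 10^6) grown 24 h in 6 cm dishes, then exposed in duplicate for 24 h to 0.25, 0.5 or 1 µM compound, with or without PTIO. Lysates (20 µg/lane) were run on 7.5% SDS-PAGE, blotted to PVDF and blocked in 5% milk. HRP secondaries with ECL detection; bands quantified by densitometry against β-actin or GAPDH. Three separate experiments, mean ± SD.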

Mus musculus [3] = experiment: Toxicity in nude BALB/c mouse xenografted with FU-resistant human HCT8 cells assessed as body weight level at 59.4 umol/kg administered as via oral gavage daily for 21 days (reference value: 20.8 +/- 2.2 g); assay type: organism-based, HCT-8; details: in vivo, 504 h
Outline: (§3)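 Male BALB/c nude mice, 6-8 weeks old, inoculated s.c. in right flank with HCT-8/5-FU cells (2 × 10^6/mouse). Once tumors reached 180-200 mm3 (9-11 days post-implantation), mice were randomized and dosed by gavage daily for 21 consecutive days in cremophor-EL/DMSO/PBS (1:1:8) (vehicle alone 0.2 mL). Body weights recorded on day 1 and day 21. Organ size, color and weights were inspected for liver, kidney, lung and heart. n = 8 per group; mean ± SD.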

Mus musculus [4] = experiment: Toxicity in nude BALB/c mouse xenografted with FU-resistant human HCT8 cells assessed as abnormal size changes in heart at 59.4 umol/kg administered as via oral gavage daily for 21 days; assay type: organism-based, HCT-8; details: in vivo, 504 h; outline: as §1
[5] = Antitumor activity against FU-resistant human HCT8 cells xenografted in nude BALB/c mouse assessed as reduction in tumor weight at 17.8 umol/kg administered as via oral gavage daily for 21 days; assay type: functional; details: HCT-8, po, 504 h
Outline: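 Male BALB/c nude mice, 6–8 weeks old, inoculated s.c. in the right flank with HCT-8/5-FU cells (2 × 10^6). Once tumors reached 180–200 mm3 (days 9–11), mice were randomized (n = 8) to daily oral gavage for 21 days in cremophor-EL/DMSO/PBS (1:1:8). Tumor volume = W2(L/2), caliper-measured every other day, blinded; tumors weighed at end.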

Mus musculus [6] = experiment: Toxicity in female ICR mouse assessed as body weight level at 2.38 x 10^3 umol/kg administered as single dose via oral gavage measured on day 14 post treatment (reference value: 19.5 +/- 0.85 g); assay type: organism-based; details: in vivo
[7] = molecular target: Multidrug resistance-associated protein 1 (Homo sapiens, UniProt P33527); experiment: Induction of nitrosylation of MRP1 protein in FU-resistant human HCT8 cells at 0.25 to 1 uM incubated for 24 hrs by Western blotting method; assay type: cell-based; details: hct-8, 24 h
Outline: (§4)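 HCT-8/5-FU cells (1 × 10^6) treated in duplicate for 24 h with 0.25, 0.5 or 1 µM test compound or 1 µM reference, with or without PTIO. Lysates immunoprecipitated overnight at 4 °C with anti-nitrotyrosine antibody on protein G beads. Eluates blotted with specific anti-Pgp, anti-MRP1 or anti-BCRP antibodies and quantified by densitometry. Mean ± SD of three experiments.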

[8] = molecular target: Signal transducer and activator of transcription 3 (Homo sapiens) (UniProt P40763); experiment: Inhibition of STAT3 protein phosphorylation in human HCT8 cells at 0.25 to 1 uM incubated for 24 hrs by Western blotting method; assay type: cell-based; details: HCT-8; outline: as §2
Mus musculus [9] = experiment: Toxicity in nude BALB/c mouse xenografted with FU-resistant human HCT8 cells assessed as body weight level at 17.8 umol/kg administered as via oral gavage daily for 21 days (reference value: 22.3 +/- 1.9 g); assay type: organism-based, HCT-8; details: in vivo, 504 h; outline: as §3
Mus musculus [10] = experiment: Toxicity in ICR mouse assessed as abnormality in drinking behavior at 0.60 x 10^3 to 2.38 x 10^3 umol/kg administered as single dose via oral gavage measured up to 14 days post treatment; assay type: organism-based; details: in vivo, 336 h
Outline: (§5)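 Adult ICR mice of either sex were randomised and given a single oral gavage dose of 500, 1000, 1500 or 2000 mg/kg in cremophor-EL/DMSO/PBS (1:1:8). Survival, behaviour, water and food intake, body weight and activity were monitored for up to 14 days. Body weights were taken on days 0, 7 and 14.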

Mus musculus [11] = experiment: Toxicity in ICR mouse assessed as general activity changes at 0.60 x 10^3 to 2.38 x 10^3 umol/kg administered as single dose via oral gavage measured up to 14 days post treatment; assay type: organism-based; details: in vivo, 336 h; outline: as §5
[12] = molecular target: T1, Broad substrate specificity ATP-binding cassette transporter ABCG2 (Homo sapiens, UniProt Q9UNQ0); experiment: Induction of nitrosylation of BCRP protein in FU-resistant human HCT8 cells at 0.25 to 1 uM incubated for 24 hrs by Western blotting method; assay type: cell-based; details: hct-8, 24 h; outline: as §4
T1 sequence (Q9UNQ0 whole entry): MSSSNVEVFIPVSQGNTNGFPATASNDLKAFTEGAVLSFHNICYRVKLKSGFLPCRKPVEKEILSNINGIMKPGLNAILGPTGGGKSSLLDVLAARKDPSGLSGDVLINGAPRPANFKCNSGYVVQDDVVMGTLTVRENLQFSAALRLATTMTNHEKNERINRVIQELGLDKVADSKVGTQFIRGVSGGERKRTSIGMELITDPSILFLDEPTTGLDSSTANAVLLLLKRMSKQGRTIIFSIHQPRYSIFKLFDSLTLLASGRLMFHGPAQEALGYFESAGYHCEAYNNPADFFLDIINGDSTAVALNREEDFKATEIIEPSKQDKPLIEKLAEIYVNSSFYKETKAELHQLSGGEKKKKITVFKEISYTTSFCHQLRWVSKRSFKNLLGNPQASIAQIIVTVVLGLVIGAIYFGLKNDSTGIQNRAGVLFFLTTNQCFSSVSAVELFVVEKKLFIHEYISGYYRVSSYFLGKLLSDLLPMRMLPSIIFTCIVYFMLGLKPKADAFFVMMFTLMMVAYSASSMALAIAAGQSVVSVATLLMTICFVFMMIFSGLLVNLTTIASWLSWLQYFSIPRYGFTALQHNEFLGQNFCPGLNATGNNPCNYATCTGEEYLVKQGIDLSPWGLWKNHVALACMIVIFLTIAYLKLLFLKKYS

Mus musculus [13] = experiment: Toxicity in nude BALB/c mouse xenografted with FU-resistant human HCT8 cells assessed as abnormal weight changes in heart at 17.8 to 35.7 umol/kg administered as via oral gavage daily for 21 days; assay type: organism-based, HCT-8; details: in vivo, 504 h; outline: as §1
HCT-8 [14] = experiment: Induction of nitric oxide release in human HCT8 cells at 100 uM incubated for 150 mins by Griess assay; assay type: functional, cell-based
Outline: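 Cells (1 × 10^6/well) treated in triplicate with compound at 100 µM for 150 min. Lysates mixed with Griess reagent for 10 min at 37 °C and read at 540 nm. Nitrite quantified from a sodium nitrite standard curve; 0.4% DMSO-treated cells served as background. Mean ± SD of three experiments.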

Chain of Multidrug resistance-associated protein 1 (P33527 whole entry): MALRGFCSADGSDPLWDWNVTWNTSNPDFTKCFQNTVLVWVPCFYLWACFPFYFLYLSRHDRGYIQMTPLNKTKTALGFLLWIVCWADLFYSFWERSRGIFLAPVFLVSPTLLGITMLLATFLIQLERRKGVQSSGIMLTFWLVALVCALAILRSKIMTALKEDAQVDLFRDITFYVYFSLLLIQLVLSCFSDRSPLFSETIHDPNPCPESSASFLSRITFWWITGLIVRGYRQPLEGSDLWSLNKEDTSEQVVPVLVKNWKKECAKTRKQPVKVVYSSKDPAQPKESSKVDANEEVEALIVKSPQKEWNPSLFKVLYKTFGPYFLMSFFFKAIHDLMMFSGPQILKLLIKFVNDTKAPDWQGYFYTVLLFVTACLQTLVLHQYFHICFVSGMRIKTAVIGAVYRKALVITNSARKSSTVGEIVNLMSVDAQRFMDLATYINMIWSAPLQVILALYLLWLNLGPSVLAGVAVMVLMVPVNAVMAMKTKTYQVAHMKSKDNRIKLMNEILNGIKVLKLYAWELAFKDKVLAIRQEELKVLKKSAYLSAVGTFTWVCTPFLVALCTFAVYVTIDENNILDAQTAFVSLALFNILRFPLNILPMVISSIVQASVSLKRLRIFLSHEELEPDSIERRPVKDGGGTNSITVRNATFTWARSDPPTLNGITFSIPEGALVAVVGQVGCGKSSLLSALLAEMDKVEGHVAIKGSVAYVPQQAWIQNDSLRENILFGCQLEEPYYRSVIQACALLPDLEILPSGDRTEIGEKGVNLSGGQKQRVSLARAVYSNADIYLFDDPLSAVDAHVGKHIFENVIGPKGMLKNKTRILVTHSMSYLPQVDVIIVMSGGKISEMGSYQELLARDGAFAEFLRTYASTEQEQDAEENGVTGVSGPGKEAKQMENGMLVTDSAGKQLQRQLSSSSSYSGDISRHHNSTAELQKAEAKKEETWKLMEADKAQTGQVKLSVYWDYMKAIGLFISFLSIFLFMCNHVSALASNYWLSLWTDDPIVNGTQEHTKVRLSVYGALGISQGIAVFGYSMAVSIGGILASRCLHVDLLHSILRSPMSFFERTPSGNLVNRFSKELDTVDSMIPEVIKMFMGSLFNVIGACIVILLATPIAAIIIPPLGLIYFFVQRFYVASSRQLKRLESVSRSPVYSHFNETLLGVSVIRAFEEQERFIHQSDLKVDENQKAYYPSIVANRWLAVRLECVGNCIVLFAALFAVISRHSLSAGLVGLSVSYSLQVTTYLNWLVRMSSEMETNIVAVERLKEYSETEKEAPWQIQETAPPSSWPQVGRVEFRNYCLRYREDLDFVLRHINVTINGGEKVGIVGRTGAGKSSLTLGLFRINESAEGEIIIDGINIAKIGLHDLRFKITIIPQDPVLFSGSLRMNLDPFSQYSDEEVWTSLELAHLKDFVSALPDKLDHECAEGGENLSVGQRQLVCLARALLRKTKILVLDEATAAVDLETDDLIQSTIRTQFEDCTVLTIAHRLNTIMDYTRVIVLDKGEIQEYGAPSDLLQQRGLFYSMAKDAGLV
Chain of Signal transducer and activator of transcription 3 (Homo sapiens) (P40763 whole entry): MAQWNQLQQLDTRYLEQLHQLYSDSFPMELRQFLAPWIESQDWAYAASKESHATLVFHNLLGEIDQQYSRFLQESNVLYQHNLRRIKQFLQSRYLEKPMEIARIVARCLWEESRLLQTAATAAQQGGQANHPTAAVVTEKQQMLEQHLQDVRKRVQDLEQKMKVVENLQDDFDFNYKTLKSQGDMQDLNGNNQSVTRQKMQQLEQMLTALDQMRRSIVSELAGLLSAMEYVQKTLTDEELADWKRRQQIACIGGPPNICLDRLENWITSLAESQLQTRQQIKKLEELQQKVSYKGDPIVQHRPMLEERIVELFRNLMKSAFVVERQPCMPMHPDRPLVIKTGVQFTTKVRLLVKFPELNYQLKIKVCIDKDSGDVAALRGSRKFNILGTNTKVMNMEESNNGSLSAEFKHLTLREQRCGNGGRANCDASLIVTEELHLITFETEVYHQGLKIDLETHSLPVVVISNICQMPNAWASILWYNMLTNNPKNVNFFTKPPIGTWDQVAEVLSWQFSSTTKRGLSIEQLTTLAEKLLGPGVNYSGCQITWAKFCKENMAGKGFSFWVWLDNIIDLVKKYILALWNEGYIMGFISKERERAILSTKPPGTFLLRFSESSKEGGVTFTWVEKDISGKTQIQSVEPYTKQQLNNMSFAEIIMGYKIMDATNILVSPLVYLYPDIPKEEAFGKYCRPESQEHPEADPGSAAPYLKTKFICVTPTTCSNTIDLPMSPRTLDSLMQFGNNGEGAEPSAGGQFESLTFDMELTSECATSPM

Compound	Activity (Mus musculus [1])	inhibition (HCT-8 [2])	Activity (Mus musculus [3]) [g]	Activity (Mus musculus [4])	inhibition in vivo at 17.8 µmol/kg [5] [%]	Activity (Mus musculus [6]) [g]	Activity [7]	inhibition [8]	Activity (Mus musculus [9]) [g]	Activity (Mus musculus [10])	Activity (Mus musculus [11])	Activity [12]	Activity (Mus musculus [13])	Activity (HCT-8 [14])
COC(=O)[C@]12CCC(C)(C)C[C@H]1[C@H]1C(=O)C=C3[C@@]4(C)C=C(C#N)C(=O)C(C)(C)[C@@H]4CC[C@@]3(C)[C@]1(C)CC2 [BARDOXOLONE METHYL]	Non-toxic	Active	16.7	Non-toxic										
CC1(C)CC[C@]2(C(=O)NCC(=O)OCC#CCOc3no[n+]([O-])c3S(=O)(=O)c3ccccc3)CC[C@]3(C)[C@H](C(=O)C=C4[C@@]5(C)C=C(C#N)C(=O)C(C)(C)[C@@H]5CC[C@]43C)[C@@H]2C1					49.2	30	Dose-dependent effect	Dose-dependent effect	17.5	Non-toxic	Non-toxic	Dose-dependent effect	Non-toxic	Active
